The species named for assay [1] is Rattus norvegicus. The experiment in a line: Inhibitory activity against 48/80 induced release of Histamine from isolated rat peritoneal mast cells at a dose of 5*10e-4 mol; Inactive. The format is functional, cell-based.
Assay [2] is filed under the species Rattus norvegicus. The experiment in a line: Inhibitory activity against 48/80 induced release of Histamine from isolated rat peritoneal mast cells at a dose of 5*10e-4 mol. In kind it is functional. Summed up:
(§1)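 Rat peritoneal cells (~10% mast cells) collected by lavage with Tris-HCl-buffered (10 mmol, pH 7.4) salt solution. The reaction was stopped on ice. Histamine was measured by o-phthalaldehyde fluorometry in duplicate, expressed as % of total minus spontaneous release, with % inhibition taken versus 48/80 alone.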

The species named for assay [3] is Rattus norvegicus. Description: Inhibitory activity against 48/80 induced release of Histamine from isolated rat peritoneal mast cells at a dose of 10e-3 mol. In kind it is functional. Summed up: as §1
Assay [4] is filed under the species Rattus norvegicus. Description: Inhibitory activity on compound (in 0.5% CMC solution) 48/80 induced rat mast cell degranulation at a dose of 0.25micorg/mL, incubated for 15 min at 37 degree C. In kind it is functional. Summed up:
(§2)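 Harvested rat peritoneal mast cells were preincubated 15 min at 37 °C with test compound suspended in 0.5% CMC (final 10^-3 mol/L). Degranulation was scored by inverted phase-contrast microscopy, counting >100 mast cells. % inhibition = 100[1 − (X − Z)/(Y − Z)], where Z corrects for degranulation in control medium.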

The species entered for assay [5] is Rattus norvegicus. Description: Inhibitory activity (10e-3 mol/L) against 48/80 induced rat mast cell degranulation at a dose of 0.25ug/mL, incubated for 15 min at 37 degree C. The format is functional. Summed up: as §2
The species named for assay [6] is Rattus norvegicus. The experiment in a line: Inhibitory activity against 48/80 induced release of Histamine from isolated rat peritoneal mast cells at a dose of 2*10e-4 mol. In kind it is functional. Summed up: as §1
The species named for assay [7] is Rattus norvegicus. The experiment in a line: Inhibitory activity against 48/80 induced release of Histamine from isolated rat peritoneal mast cells at a dose of 10e-3 mol; Inactive. The format is functional, cell-based. Summed up:
as §1

The species named for assay [8] is Rattus norvegicus. Description: Inhibitory activity on the compound (in 0.5% CMC solution) 48/80 induced release of Histamine rat mast cell degranulation at a dose of 0.25micorg/mL, incubated for 15 min at 37 degree C. In kind it is functional. The method, boiled down: as §2
For assay [9], the species on record is Rattus norvegicus. Description: (§3) Inhibitory activity on the compound 48/80 induced release of Histamine from isolated rat peritoneal mast cells at a dose of 5*10e-4 mol. The format is functional. Summed up:
as §1

The species named for assay [10] is Rattus norvegicus. The description is as §3. In kind it is functional. The method, boiled down: as §1
This is another data set of the same source.

For assay [11], the species on record is Rattus norvegicus. The experiment in a line: Inhibitory activity on the compound 48/80 induced release of Histamine from isolated rat peritoneal mast cells at a dose of 2*10e-4 mol. The format is functional. The method, boiled down:
as §1

For assay [12], the species on record is Rattus norvegicus. The experiment in a line: Inhibitory activity on the compound 48/80 induced release of Histamine from isolated rat peritoneal mast cells at a dose of 10e-3 mol. The format is functional. The method, boiled down: as §1
The species entered for assay [13] is Rattus norvegicus. Description: Inhibitory activity of histamine release at 2*10e-3 mol. In kind it is functional.

The source made the active and inactive calls. No cut-off for these calls is given here.

In the case of `C=CCN1CCC2(CC1)OC(=O)c1ccccc1C2C(=O)OCC` (centres undefined), the inhibition entry in assay [1] is “inactive”. For orientation: Inhibition means the change of the read-out against control, counted positive when it falls. On to `CCOC(=O)C1c2ccccc2C(=O)OC12CCN(Cc1ccccc1)CC2.Cl` (centres undefined), for which the results for the Inhibition in assay [2] and in [3] were 12% and 84%, respectively. As to `O=C1OC2(CCC(Cc3ccccc3)CC2)Cc2ccccc21` (centres undefined), the Inhibition in assay [4] turned out to be 52%. Regarding `Cl.O=C1OC2(CCN(c3ccccc3)CC2)Cc2ccccc21`, in [5], the Inhibition stood at 29.1%. With `CN1CCC2(CC1)Cc1ccccc1C(=O)O2`, the inhibition result in assay [1] is “inactive”. With `O=C1OCC2(CCN(CCc3ccccc3)CC2)c2ccccc21`, the Inhibition in [2] was determined as 94%; in [3], 100%; in assay [6], 15%. Take `CN1CCC(CO)(c2ccccc2)CC1`: in [7], the inhibition entry was “inactive”. `O=C([O-])c1cc(=O)c2c(OCC(O)COc3cccc4oc(C(=O)[O-])cc(=O)c34)cccc2o1.[Na+].[Na+]` [CROMOLYN SODIUM]: the Inhibition was 58% in [2], 80% in assay [3] and 31% in assay [6].

On to `CN(CCC1(C)COCc2ccccc21)Cc1ccccc1` (centres undefined), for which the Inhibition in assay [8] was -8%. Regarding `OCC1(c2ccccc2)CCN(Cc2ccccc2)CC1`, in assay [7], the inhibition result was “inactive”. As to `CCCCCCCCN1CCC2(CC1)Cc1ccccc1C(=O)O2`, the inhibition entry in [9] is “inactive”. For the compound `CC(C)CN1CCC2(CC1)Cc1ccccc1C(=O)O2`, the inhibition entry in [1] is “inactive”. `CN1CCC2(CC1)COC(=O)c1ccccc12`: the inhibition entry in assay [1] was “inactive”. Regarding `CCCN1CCC2(CC1)Cc1ccccc1C(=O)O2`, the inhibition entry in assay [1] was “inactive”. As to `CCCCCN1CCC2(CC1)Cc1ccccc1C(=O)O2.Cl`, the figures for the Inhibition in assay [2], in assay [3] and in [6] were 35%, 79% and 23%, respectively.

With `Cl.O=C1OC2(CCN(CCc3ccccc3)CC2)Cc2ccccc21`, the Inhibition in assay [2] was found to be 6%; in [3], 86%. For `C=CCN1CCC2(CC1)Cc1ccccc1C(=O)O2`, the inhibition result in assay [1] was “inactive”. With `O=C1OC2(CCN(C3CCCCC3)CC2)Cc2ccccc21`, the inhibition entry in [1] is “inactive”. Consider `CCCCN1CCC2(CC1)Cc1ccccc1C(=O)O2.Cl`, for which the Inhibition is recorded as 43% in [2], 85% in assay [3] and 18% in assay [6]. With `Cl.O=C1OC2(CCN(CC3CCCCC3)CC2)Cc2ccccc21`, the Inhibition in assay [2] is reported as 47%; in assay [3], 83%.

For `CCCCCCCN1CCC2(CC1)Cc1ccccc1C(=O)O2.Cl`, the Inhibition in assay [10] stood at 100%; in assay [11] it was 64%; in [12] it was 100%. In the case of `CCCCCCN1CCC2(CC1)Cc1ccccc1C(=O)O2.Cl`, the Inhibition is 67% in [2] and 32% in assay [6]. For the compound `CCCCCCCCCCN1CCC2(CC1)Cc1ccccc1C(=O)O2`, the inhibition entry in [9] is “inactive”. Consider `Cl.O=C1OC2(CCN(Cc3ccccc3)CC2)Cc2ccccc21`, for which the Inhibition in assay [2] came to 40%; in assay [8], 94.5%; in assay [3], 76%; in assay [6], 20%. With `Cl.c1ccc(CCN2CCC3(CC2)COCc2ccccc23)cc1`, the Inhibition in [2] amounted to 96%; in assay [3], 100%; in assay [6], 28%. On to `CN1CCC2(CC1)COCc1ccccc12`, for which, in [1], the inhibition result was “inactive”.

For the compound `Cl.O=C1OC2(CCN(CCCc3ccccc3)CC2)Cc2ccccc21`, the Inhibition in [2] turned out to be 18%; in assay [3] it was 85%; in assay [6], 5%. As for `Cl.O=C1OCC2(CCN(Cc3ccccc3)CC2)c2ccccc21`, the Inhibition in [10] came out at 31%; in assay [6], 5%. As to `O=C1OC2(CCNCC2)Cc2ccccc21`, in assay [1], the inhibition result is “inactive”.

Regarding `CCOC(=O)C1c2ccccc2C(=O)OC12CCN(C)CC2` (centres undefined), the inhibition entry in assay [1] was “inactive”. Regarding `C[N+]1(Cc2ccccc2)CCC2(CC1)Cc1ccccc1C(=O)O2.[I-]` (centres undefined), the Inhibition in [13] is on record as 28%.

For `OCC1(c2ccccc2)CCN(CCc2ccccc2)CC1`, the Inhibition in [3] is reported as 49%.

The record behind these values is ChEMBL document CHEMBL1121901, “Synthesis and structure-activity relationship of spiro[isochromanpiperidine] analogues for inhibition of histamine release” (1981).
